From ChEMBL document CHEMBL4261589, “Structure-based design of allosteric calpain-1 inhibitors populating a novel bioactivity space” (Eur J Med Chem, 2018) come the findings set out here.

Structures are written as SMILES. Calls of active or inactive are those of the source. The rule behind the calls is not given here.

For experiment [1], the target named is Calpain small subunit 1 (Homo sapiens) (UniProt P04632). The experiment in a line: Binding affinity to human Calpain-1 PEF(S) domain at 0.5 to 500 uM expressed in Escherichia coli BL21-CodonPlus (DE3) RP cells incubated for 5 mins by TNS displacement assay.
Calpain small subunit 1 (Homo sapiens), sequence (P04632 whole entry, looked up, the tested form may be a part): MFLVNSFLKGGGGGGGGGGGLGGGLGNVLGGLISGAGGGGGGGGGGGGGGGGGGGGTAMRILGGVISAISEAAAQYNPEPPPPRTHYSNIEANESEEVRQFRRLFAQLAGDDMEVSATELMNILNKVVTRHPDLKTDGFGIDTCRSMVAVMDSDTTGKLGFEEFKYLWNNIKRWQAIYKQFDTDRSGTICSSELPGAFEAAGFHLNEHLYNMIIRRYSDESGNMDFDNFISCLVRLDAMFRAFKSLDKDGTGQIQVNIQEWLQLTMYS
Experiment [2] concerns the target Calpain-1 catalytic subunit (Homo sapiens) (UniProt P07384). The experiment in a line: Inhibition of human Calpain-1 active site domain using (H2NeK(-FAM)-EVYGMMK(DABCYL)eOH) substrate by FRET assay.
In experiment [3] the target is T1, Calpain-1 catalytic subunit (Sus scrofa, UniProt P35750).
T1 sequence (P35750 whole entry): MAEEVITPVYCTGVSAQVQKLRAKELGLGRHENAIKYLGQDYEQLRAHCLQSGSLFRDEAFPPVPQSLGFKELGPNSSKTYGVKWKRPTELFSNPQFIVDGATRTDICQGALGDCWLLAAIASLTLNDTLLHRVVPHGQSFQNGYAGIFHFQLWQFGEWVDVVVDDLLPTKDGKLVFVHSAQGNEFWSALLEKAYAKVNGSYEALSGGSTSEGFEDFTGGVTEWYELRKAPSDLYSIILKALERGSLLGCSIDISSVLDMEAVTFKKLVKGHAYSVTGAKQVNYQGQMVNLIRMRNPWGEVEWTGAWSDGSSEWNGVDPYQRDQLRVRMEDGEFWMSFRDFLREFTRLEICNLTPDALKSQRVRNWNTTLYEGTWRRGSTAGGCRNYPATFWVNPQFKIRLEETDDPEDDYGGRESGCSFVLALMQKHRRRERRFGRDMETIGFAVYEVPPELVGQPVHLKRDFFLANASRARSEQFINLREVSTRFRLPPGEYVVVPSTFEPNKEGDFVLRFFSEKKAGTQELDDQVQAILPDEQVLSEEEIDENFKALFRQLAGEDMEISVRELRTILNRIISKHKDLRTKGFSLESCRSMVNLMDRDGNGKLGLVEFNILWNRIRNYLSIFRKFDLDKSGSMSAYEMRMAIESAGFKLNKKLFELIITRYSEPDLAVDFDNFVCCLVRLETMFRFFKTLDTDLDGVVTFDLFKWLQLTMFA
The experiment in a line: Inhibition of full length porcine Calpain-1 complex using (H2NeK(-FAM)-EVYGMMK(DABCYL)eOH) substrate by FRET assay. The method in brief:
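Purified porcine calpain-1 (25 nM) with 1 µM FAM/DABCYL α-spectrin peptide, cleaved at Tyr-Gly, in 10 mM HEPES, 10 mM DTT, 0.5 mM EDTA, 0.1% BSA, pH 6.8, at 37 °C. Compounds (5 nM–200 µM, from DMSO stock) were added before starting with 5 mM CaCl2. Fluorescence read at ex 490/em 520 nm. DMSO-alone controls were run. IC50 given as mean ± SD of three independent experiments.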

Consider `O=C(NC1CCC(O)CC1)c1ccc(S(=O)(=O)Nc2cccc(C(F)(F)F)c2)cc1` (stereo not drawn), for which, in experiment [1], the result was Active. The IC50 result in experiment [2] and in experiment [3] was “Not Active” throughout.
As to `COCCOc1nc(-c2cccc(C(F)(F)F)c2)n(-c2ccc(NC(=O)C(C)C)cc2)n1`, the IC50 result in experiment [2] and in experiment [3] was “Not Active” throughout.
Consider `FC(F)(F)c1ccc(CSc2nnc3ccc(-c4ccccn4)nn23)cc1`, for which the IC50 (as a rule, the point on the concentration scale where inhibition reaches its midpoint) in experiment [2] was “Not Active”; in experiment [3] (read-out: IC50), 20.5 µM.
`O=C(O)c1cc(NS(=O)(=O)c2ccc(F)cc2)cnc1N1CCCCCC1`: the result in experiment [1] was Active. For the same compound, the IC50 in experiment [2] (read-out: IC50) was 41.1 µM; in experiment [3] (read-out: IC50), greater than 100 µM.
As to `FC(F)(F)c1cccc(CSc2nnc3ccc(-c4ccccn4)nn23)c1`, the IC50 entry in experiment [2] and in experiment [3] was “Not Active” each time.
`O=C1CCCN1c1cccc(NS(=O)(=O)c2cccc(C(F)(F)F)c2)c1`: the result in experiment [1] was inactive. Moreover, the half-inhibitory concentration (IC50) result in experiment [2] and in experiment [3] was “Not Active” in each case.
`O=C(CSc1nnc2ccc(-c3ccccn3)nn12)Nc1cccc(C(F)(F)F)c1`: the half-inhibitory concentration (IC50) entry in experiment [2] is “Not Active”; in experiment [3] (read-out: IC50) it was 29.7 µM.
`COCCOc1nc(-c2ccc(OC)cc2)n(-c2cccc(NC(=O)c3ccc(C)c(C(F)(F)F)c3)c2)n1`: the IC50 entry in experiment [2] and in experiment [3] was “Not Active” throughout.
Take `O=C(O)/C(S)=C/c1ccc(I)cc1`: in experiment [1], the outcome was Active. Also, the figures for the IC50 in experiment [2] (read-out: IC50) and in experiment [3] (read-out: IC50) were 17.8 µM and 19.3 µM, respectively.
Take `NC(=O)c1cccc(NS(=O)(=O)c2cccc(C(F)(F)F)c2)c1`: the result in experiment [1] was Active. Besides, the IC50 result in experiment [2] and in experiment [3] was “Not Active” in each case.
For `CC(C)(C)NC(=O)c1ccc(Oc2cc(F)c(CC(=O)O)cc2Cl)c(NS(=O)(=O)c2ccc(C3CC3)cc2Cl)c1` [VIDUPIPRANT], in experiment [1], the outcome was Active. Besides, the values for the IC50 in experiment [2] (read-out: IC50) and in experiment [3] (read-out: IC50) were greater than 100 µM and 7.5 µM, respectively.
